The test system of test [1] is Tyrosine-protein kinase ABL1 (Homo sapiens), P00519 [E255K]. Briefly: Binding affinity to human phosphorylated ABL1 E255K mutant (S229 to K512 residues) expressed in mammalian expression system assessed as residual binding level at 1 uM by Kinomescan method relative to control. The method in brief:
(§1)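 KinomeScan active site-directed competition binding panel (468 kinases), compound tested at 1 μM. Result expressed as remaining kinase signal versus DMSO control (percent of control).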

Test [2] addresses Calcium/calmodulin-dependent protein kinase type II subunit gamma (Homo sapiens) (UniProt Q13555). The test is described as follows: Binding affinity to wild-type human partial length CAMK2G (R9 to A303 residues) expressed in bacterial expression system assessed as residual binding level at 1 uM by Kinomescan method relative to control.
For test [3], the target named is Calcium/calmodulin-dependent protein kinase type IV (Homo sapiens) (UniProt Q16566). Briefly: Binding affinity to wild-type human partial length CAMK4 (A22 to A322 residues) expressed in bacterial expression system assessed as residual binding level at 1 uM by Kinomescan method relative to control.
Test [4] deals with Discoidin domain-containing receptor 2 (Homo sapiens) (UniProt Q16832). Briefly: Binding affinity to wild-type human partial length DDR2 (V555 to E855 residues) expressed in mammalian expression system assessed as residual binding level at 1 uM by Kinomescan method relative to control. Summed up: (§2)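 Active-site-directed competition binding panel of 468 kinases (KinomeScan), compound at 1 μM. The read-out is kinase remaining bound, given as a percentage of the DMSO control. […]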
Chain of Discoidin domain-containing receptor 2 (Homo sapiens) (Q16832 whole entry, the tested form may be a part): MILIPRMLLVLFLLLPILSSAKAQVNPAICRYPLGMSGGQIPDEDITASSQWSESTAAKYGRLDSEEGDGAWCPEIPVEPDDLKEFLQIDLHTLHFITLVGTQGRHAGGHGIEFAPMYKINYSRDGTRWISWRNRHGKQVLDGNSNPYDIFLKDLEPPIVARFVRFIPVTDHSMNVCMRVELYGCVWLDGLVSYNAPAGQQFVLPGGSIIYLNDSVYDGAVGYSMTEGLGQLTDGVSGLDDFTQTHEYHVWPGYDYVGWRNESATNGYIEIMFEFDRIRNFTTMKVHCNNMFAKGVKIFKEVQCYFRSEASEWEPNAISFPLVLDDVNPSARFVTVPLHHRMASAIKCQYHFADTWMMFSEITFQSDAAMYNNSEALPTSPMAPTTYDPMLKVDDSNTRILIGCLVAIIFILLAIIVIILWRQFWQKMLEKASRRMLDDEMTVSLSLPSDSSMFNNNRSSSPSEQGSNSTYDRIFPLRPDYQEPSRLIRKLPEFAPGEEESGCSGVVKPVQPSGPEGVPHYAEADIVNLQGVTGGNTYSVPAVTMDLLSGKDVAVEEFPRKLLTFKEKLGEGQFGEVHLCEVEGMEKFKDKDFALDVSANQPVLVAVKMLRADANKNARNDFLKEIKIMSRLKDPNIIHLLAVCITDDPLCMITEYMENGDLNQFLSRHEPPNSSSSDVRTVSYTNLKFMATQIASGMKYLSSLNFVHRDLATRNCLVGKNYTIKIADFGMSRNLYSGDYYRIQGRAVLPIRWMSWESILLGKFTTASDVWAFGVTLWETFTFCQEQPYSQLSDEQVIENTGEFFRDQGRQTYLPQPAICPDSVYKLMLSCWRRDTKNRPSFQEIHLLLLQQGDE

Test [5] has as its system Epidermal growth factor receptor (Homo sapiens), P00533 [G719S]. The test is described as follows: Binding affinity to human partial length EGFR G719S mutant (R669 to V1011 residues) expressed in bacterial expression system assessed as residual binding level at 1 uM by Kinomescan method relative to control. The method in brief: as §1
Test [6] has as its target Receptor tyrosine-protein kinase erbB-2 (Homo sapiens) (UniProt P04626). Briefly: Binding affinity to wild-type human partial length ERBB2 (K646 to V1225 residues) expressed in mammalian expression system assessed as residual binding level at 1 uM by Kinomescan method relative to control. The method in brief:
as §2

The target in test [7] is Mitogen-activated protein kinase 1 (Homo sapiens) (UniProt P28482). The test is described as follows: Binding affinity to wild-type human full length ERK2 (M1 to S360 residues) expressed in bacterial expression system assessed as residual binding level at 1 uM by Kinomescan method relative to control. The method in brief:
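Active-site-directed KinomeScan competition binding panel covering 468 kinases, compound tested at 1 μM. Each readout is the kinase signal remaining with compound, expressed as a percentage of the DMSO control. […]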

For test [8], the target named is Serine/threonine-protein kinase/endoribonuclease IRE1 (Homo sapiens) (UniProt O75460). The test is described as follows: Binding affinity to wild-type human partial length ERN1 (S551 to E852 residues) expressed in mammalian expression system assessed as residual binding level at 1 uM by Kinomescan method relative to control. Summed up: as §2
The target in test [9] is Fibroblast growth factor receptor 1 (Homo sapiens, UniProt P11362). Briefly: Binding affinity to wild-type human partial length FGFR1 (P357 to V669 residues) expressed in bacterial expression system assessed as residual binding level at 1 uM by Kinomescan method relative to control.
Test [10] concerns the target Serine/threonine-protein kinase MRCK alpha (Homo sapiens) (UniProt Q5VT25). Briefly: Binding affinity to wild-type human partial length MRCKA (L57 to V418 residues) expressed in bacterial expression system assessed as residual binding level at 1 uM by Kinomescan method relative to control.
In test [11] the target is Muscle, skeletal receptor tyrosine-protein kinase (Homo sapiens) (UniProt O15146). The test is described as follows: Binding affinity to wild-type human partial length MUSK (M553 to V869 residues) expressed in bacterial expression system assessed as residual binding level at 1 uM by Kinomescan method relative to control.
Chain of Muscle, skeletal receptor tyrosine-protein kinase (Homo sapiens) (O15146 whole entry, the tested form may be a part): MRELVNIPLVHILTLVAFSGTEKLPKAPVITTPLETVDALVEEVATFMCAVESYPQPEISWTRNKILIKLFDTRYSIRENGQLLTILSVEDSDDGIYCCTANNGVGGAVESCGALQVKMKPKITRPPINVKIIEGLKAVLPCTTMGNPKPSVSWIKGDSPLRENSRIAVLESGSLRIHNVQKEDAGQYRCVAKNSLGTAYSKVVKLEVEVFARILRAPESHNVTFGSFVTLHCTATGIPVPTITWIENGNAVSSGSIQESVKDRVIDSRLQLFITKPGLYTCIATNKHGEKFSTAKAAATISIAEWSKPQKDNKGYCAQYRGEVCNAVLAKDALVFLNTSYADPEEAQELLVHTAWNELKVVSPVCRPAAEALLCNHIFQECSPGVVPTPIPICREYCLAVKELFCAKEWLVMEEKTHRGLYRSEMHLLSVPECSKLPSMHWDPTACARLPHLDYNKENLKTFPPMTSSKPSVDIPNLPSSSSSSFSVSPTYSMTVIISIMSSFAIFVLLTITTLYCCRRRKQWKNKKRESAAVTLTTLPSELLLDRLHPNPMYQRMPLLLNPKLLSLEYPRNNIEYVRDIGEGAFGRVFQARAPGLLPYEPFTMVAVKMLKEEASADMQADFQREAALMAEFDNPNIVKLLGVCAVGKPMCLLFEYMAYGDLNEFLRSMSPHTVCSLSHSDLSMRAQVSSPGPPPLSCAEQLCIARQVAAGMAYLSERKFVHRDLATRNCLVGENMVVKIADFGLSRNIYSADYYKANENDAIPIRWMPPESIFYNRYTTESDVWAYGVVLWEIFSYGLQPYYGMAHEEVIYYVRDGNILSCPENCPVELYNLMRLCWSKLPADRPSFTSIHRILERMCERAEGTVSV
Test [12] has as its target Myosin-IIIa (Homo sapiens) (UniProt Q8NEV4). The test is described as follows: Binding affinity to wild-type human partial length MYO3A (M1 to K338 residues) expressed in bacterial expression system assessed as residual binding level at 1 uM by Kinomescan method relative to control.
Test [13] concerns the target Serine/threonine-protein kinase Nek5 (Homo sapiens) (UniProt Q6P3R8). The test is described as follows: Binding affinity to wild-type human partial length NEK5 (M1 to M279 residues) expressed in bacterial expression system assessed as residual binding level at 1 uM by Kinomescan method relative to control.
The target of test [14] is Mitogen-activated protein kinase kinase kinase 14 (Homo sapiens) (UniProt Q99558). The test is described as follows: Binding affinity to wild-type human partial length NIK (L318 to P947 residues) expressed in mammalian expression system assessed as residual binding level at 1 uM by Kinomescan method relative to control.
For test [15], the target named is Phosphatidylinositol 4,5-bisphosphate 3-kinase catalytic subunit delta isoform (Homo sapiens) (UniProt O00329). The test is described as follows: Binding affinity to wild-type human partial length PIK3CD (R108 to Q1044 residues) expressed in mammalian expression system assessed as residual binding level at 1 uM by Kinomescan method relative to control.
Chain of Phosphatidylinositol 4,5-bisphosphate 3-kinase catalytic subunit delta isoform (Homo sapiens) (O00329 whole entry, the tested form may be a part, canonical isoform): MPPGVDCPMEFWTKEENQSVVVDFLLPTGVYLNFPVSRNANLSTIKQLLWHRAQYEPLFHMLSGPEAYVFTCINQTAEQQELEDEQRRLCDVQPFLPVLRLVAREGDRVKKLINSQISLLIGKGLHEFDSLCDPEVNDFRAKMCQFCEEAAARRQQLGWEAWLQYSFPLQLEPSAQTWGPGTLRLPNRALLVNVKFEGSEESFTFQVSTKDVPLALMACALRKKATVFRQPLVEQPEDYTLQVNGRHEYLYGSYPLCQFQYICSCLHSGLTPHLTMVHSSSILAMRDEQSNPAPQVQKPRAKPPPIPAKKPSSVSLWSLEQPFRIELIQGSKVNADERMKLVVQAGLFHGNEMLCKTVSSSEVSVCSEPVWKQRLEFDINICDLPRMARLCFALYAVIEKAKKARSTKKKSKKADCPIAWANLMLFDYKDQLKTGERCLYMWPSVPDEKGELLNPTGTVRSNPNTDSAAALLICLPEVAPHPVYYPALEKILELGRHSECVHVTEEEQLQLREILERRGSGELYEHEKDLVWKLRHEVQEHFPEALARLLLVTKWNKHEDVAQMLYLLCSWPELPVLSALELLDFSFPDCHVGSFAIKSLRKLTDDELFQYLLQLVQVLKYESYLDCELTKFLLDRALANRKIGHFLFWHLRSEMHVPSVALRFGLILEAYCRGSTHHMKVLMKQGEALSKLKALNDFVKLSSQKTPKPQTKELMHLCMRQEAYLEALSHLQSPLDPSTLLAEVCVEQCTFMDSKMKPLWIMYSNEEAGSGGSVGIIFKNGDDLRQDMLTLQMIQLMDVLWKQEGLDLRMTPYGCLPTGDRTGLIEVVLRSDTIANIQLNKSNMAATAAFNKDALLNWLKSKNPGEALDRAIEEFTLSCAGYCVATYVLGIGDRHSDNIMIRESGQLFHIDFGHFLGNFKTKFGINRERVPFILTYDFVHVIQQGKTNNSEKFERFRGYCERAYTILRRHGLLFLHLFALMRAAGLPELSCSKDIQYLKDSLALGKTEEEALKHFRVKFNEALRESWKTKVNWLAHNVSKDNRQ
For test [16], the target named is cAMP-dependent protein kinase catalytic subunit alpha (Homo sapiens) (UniProt P17612). Briefly: Binding affinity to wild-type human partial length PKAC-alpha (G10 to F351 residues) expressed in bacterial expression system assessed as residual binding level at 1 uM by Kinomescan method relative to control.
Test [17] concerns the target Protein kinase C theta type (Homo sapiens) (UniProt Q04759). The test is described as follows: Binding affinity to wild-type human partial length PRKCQ (L350 to S706 residues) expressed in bacterial expression system assessed as residual binding level at 1 uM by Kinomescan method relative to control. Summed up:
as §2

Test [18] addresses RAF proto-oncogene serine/threonine-protein kinase (Homo sapiens) (UniProt P04049). Briefly: Binding affinity to wild-type human partial length RAF1 (I330 to T640 residues) expressed in bacterial expression system assessed as residual binding level at 1 uM by Kinomescan method relative to control.
The target in test [19] is Ribosomal protein S6 kinase alpha-4 (Homo sapiens) (UniProt O75676). The test is described as follows: Binding affinity to wild-type human partial length C-terminal RPS6KA4 kinase domain 2 (M375 to T705 residues) expressed in mammalian expression system assessed as residual binding level at 1 uM by Kinomescan method relative to control.
The target of test [20] is Ribosomal protein S6 kinase alpha-1 (Homo sapiens) (UniProt Q15418). The test is described as follows: Binding affinity to wild-type human partial length C- terminal RSK1 kinase domain 2 (P360 to L681 residues) expressed in bacterial expression system assessed as residual binding level at 1 uM by Kinomescan method relative to control.
The target of test [21] is Tyrosine-protein kinase receptor TYRO3 (Homo sapiens) (UniProt Q06418). The test is described as follows: Binding affinity to wild-type human partial length TYRO3 (S497 to T814 residues) expressed in bacterial expression system assessed as residual binding level at 1 uM by Kinomescan method relative to control.
Chain of Tyrosine-protein kinase receptor TYRO3 (Homo sapiens) (Q06418 whole entry, the tested form may be a part): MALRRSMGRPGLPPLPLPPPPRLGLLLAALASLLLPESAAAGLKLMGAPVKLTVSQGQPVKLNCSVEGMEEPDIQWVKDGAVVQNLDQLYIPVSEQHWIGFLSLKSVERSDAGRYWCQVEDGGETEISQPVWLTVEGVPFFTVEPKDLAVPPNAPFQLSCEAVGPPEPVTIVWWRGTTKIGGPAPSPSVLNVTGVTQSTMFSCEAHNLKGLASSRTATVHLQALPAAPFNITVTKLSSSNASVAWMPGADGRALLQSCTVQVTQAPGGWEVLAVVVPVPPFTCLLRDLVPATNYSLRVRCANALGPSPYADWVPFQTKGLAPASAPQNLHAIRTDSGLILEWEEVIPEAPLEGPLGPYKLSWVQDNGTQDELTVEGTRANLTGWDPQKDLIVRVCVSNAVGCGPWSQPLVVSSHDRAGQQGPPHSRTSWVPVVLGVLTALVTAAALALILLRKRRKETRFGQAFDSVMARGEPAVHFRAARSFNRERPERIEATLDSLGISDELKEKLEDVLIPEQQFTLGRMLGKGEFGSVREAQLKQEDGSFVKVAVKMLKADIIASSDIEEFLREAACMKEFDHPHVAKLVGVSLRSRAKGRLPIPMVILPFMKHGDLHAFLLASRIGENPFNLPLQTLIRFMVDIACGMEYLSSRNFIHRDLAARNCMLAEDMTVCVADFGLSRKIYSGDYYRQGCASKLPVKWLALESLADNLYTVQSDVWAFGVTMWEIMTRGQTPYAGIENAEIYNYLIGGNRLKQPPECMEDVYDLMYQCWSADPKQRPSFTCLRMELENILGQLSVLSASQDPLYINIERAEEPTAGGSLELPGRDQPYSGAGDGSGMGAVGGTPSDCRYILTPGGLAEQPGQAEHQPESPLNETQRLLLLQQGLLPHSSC
In test [22] the target is Serine/threonine-protein kinase WNK1 (Homo sapiens) (UniProt Q9H4A3). The test is described as follows: Binding affinity to wild-type human partial length WNK1 (Q194 to A490 residues) expressed in mammalian expression system assessed as residual binding level at 1 uM by Kinomescan method relative to control.

Chain of RAF proto-oncogene serine/threonine-protein kinase (Homo sapiens) (P04049 whole entry, the tested form may be a part): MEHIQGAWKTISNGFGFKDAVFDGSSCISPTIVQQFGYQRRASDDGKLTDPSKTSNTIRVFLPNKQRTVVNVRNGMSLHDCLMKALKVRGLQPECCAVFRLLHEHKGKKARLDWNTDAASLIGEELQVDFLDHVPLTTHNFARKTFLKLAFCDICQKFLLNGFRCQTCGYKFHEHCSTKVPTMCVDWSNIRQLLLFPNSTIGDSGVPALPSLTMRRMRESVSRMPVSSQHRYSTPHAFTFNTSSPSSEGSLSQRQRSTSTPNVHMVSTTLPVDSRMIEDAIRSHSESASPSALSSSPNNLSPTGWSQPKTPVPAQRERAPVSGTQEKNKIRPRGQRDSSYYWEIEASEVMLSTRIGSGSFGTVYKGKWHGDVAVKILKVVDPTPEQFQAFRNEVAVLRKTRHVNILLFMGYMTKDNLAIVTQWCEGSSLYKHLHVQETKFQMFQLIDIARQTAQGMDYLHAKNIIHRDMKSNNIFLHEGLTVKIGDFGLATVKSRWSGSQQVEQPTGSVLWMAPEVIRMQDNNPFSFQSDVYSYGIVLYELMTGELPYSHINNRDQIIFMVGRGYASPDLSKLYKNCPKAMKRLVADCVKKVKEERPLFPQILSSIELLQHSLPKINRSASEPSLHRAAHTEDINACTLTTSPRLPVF
Chain of Protein kinase C theta type (Homo sapiens) (Q04759 whole entry, looked up, the tested form may be a part): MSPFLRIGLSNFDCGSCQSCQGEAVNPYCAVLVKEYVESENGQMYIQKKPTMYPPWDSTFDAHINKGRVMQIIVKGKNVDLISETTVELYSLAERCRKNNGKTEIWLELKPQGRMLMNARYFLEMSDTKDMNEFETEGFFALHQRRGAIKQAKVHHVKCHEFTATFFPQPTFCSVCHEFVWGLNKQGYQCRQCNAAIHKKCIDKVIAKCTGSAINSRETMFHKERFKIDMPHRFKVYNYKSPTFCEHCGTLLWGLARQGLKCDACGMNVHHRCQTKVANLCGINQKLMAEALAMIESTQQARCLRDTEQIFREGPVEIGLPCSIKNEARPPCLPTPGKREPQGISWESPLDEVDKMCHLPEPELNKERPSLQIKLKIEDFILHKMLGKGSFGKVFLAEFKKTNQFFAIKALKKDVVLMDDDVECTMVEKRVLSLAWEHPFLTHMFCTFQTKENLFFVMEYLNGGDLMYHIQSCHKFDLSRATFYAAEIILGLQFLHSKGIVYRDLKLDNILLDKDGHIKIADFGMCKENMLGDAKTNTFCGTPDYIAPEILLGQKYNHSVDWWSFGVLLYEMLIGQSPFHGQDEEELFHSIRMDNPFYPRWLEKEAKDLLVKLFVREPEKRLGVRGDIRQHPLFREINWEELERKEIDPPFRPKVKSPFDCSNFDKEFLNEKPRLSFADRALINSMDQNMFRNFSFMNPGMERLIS

For `C=CC(=O)Nc1ccccc1Nc1nc(Nc2ccc(N3CCN(C)CC3)cc2)ncc1C(=O)Nc1c(C)cccc1Cl`, the Activity was found to be 0.15% in test [1]; 100% in [2]; 100% in [3]; 26% in test [4]; 95% in [5]; 63% in test [6]. Besides, the Activity came to 100% in test [7]; 98% in test [8]; 100% in test [9]; 100% in test [10]; 100% in test [11]; 100% in [12]. Moreover, the Activity in test [13] amounted to 100%; in [14], 100%; in test [15] it was 100%; in test [16] it was 100%; in [17], 86%; in test [18], 100%. For the same molecule, the Activity in test [19] amounted to 100%; in test [20], 100%; in test [21], 89%; in [22], 100%.

Source of the values: ChEMBL document CHEMBL4354843, “Structure-Based Design of a Potent and Selective Covalent Inhibitor for SRC Kinase That Targets a P-Loop Cysteine” (J Med Chem, 2020).
